{"data": "Measured values collected from several papers", "TEK": "Angiopoietin-1 receptor (TEK, Homo sapiens, UniProt Q02763)", "TEK Y897S": "Angiopoietin-1 receptor (TEK, Homo sapiens, UniProt Q02763, Y897S)", "TEK R849W": "Angiopoietin-1 receptor (TEK, Homo sapiens, UniProt Q02763, R849W)", "note": "Lines come from different studies, so protocols differ."}
{"Compound": "CCN(CC)c1ccc(C2=NNC(=O)CC2C)cc1[N+](=O)[O-] (centres unmarked)", "target": "TEK", "test": "enzyme activity, inhibitor", "conditions": "10 µM", "quantity": "remaining activity", "result": "24%"}
{"Compound": "O=C1NC(=O)c2cc(Nc3ccc(F)cc3)c(Nc3ccc(F)cc3)cc21", "target": "TEK", "test": "cell-free assay", "conditions": "0.5 µM", "quantity": "remaining signal", "result": "97.6%"}
{"Compound": "Cn1cc(Cl)c2c(Oc3c(F)cc(Nc4cc(Cl)nc(N)n4)cc3F)ccnc21", "target": "TEK", "test": "cell-free assay, competition with immobilised ligand", "conditions": "0.1 µM", "quantity": "remaining binding", "result": "100%"}
{"Compound": "CCOc1cc(-c2nncn2C)ccc1Nc1ncc2cc(C)nc(NCC(C)(C)C)c2n1", "target": "TEK", "test": "enzyme activity, inhibitor, FRET", "conditions": "1 µM", "quantity": "inhibition", "result": "< 15%"}
{"Compound": "Cc1cnc(NC2CCOCC2)nc1-n1cnc(C(=O)NC(CN)c2cc(F)cc(Cl)c2)c1 (centres unmarked)", "target": "TEK Y897S", "test": "enzyme activity, inhibitor, radiometric", "conditions": "1 µM", "quantity": "remaining activity", "result": "105%"}
{"Compound": "CC(C)(O)[C@H]1CC[C@H](Nc2ccc3ncc(-c4cccc(C(F)(F)F)c4)n3n2)CC1", "target": "TEK", "test": "enzyme activity, inhibitor", "conditions": "1 µM", "quantity": "remaining activity", "result": "89%"}
{"Compound": "CS(=O)(=O)Nc1cccc(-c2csc(NC(=O)CSc3nc4nccnc4c(=O)n3CCc3ccccc3)n2)c1", "target": "TEK", "test": "enzyme activity, inhibitor", "conditions": "10 µM", "quantity": "inhibition", "result": "3%"}
{"Compound": "COc1cc2ncnc(Nc3ccc(Oc4ccccc4)cc3C)c2cc1OC", "target": "TEK", "test": "enzyme activity, inhibitor", "conditions": "1 µM", "quantity": "inhibition", "result": "13%"}
{"Compound": "C[C@H](c1ccc(F)cc1)N(Cc1cccc(C(=O)O)c1)C(=O)c1cnc2ccccc2c1", "target": "TEK", "test": "cell-free assay, competition with immobilised ligand", "conditions": "1 µM", "quantity": "remaining binding", "result": "98%"}
{"Compound": "COc1cc(Cl)c(C(=O)N[C@@H](CN[C@H]2CC[C@@H](N)CC2)Cc2ccc(C#N)cc2)cc1-c1ccc(CN[C@H](C)c2ccc(C)cc2)o1", "target": "TEK", "test": "enzyme activity, inhibitor", "conditions": "1 µM", "quantity": "remaining activity", "result": "79%"}
{"Compound": "CCc1ccccc1C(=O)Nc1n[nH]c2c(C)c(F)c(C3C(C#N)=C(C)N(C)C(C)=C3C#N)cc12", "target": "TEK", "test": "cell-free assay, competition with immobilised ligand", "conditions": "1 µM", "quantity": "remaining binding", "result": "91%"}
{"Compound": "Cc1cc(NC(=O)c2cccc3cc(-c4cccc5[nH]nc(N)c45)ccc23)ccc1F", "target": "TEK R849W", "test": "enzyme activity, inhibitor", "conditions": "0.1 µM", "quantity": "activity vs control", "result": "93%"}
{"Compound": "CCOCCn1cc(C(=O)Nc2ccc(-n3nc(-c4cccnc4)cc3C(F)(F)F)cn2)ccc1=O", "target": "TEK", "test": "cell-free assay, competition with immobilised ligand", "conditions": "1 µM", "quantity": "remaining binding", "result": "87%"}
{"Compound": "Cc1ccc(Nc2nccc(N(C)c3ccc4c(C)n(C)nc4c3)n2)cc1S(N)(=O)=O", "target": "TEK", "test": "cell-free assay", "conditions": "0.5 µM", "quantity": "remaining signal", "result": "69.3%"}
{"Compound": "CCN(CC)CCNC(=O)c1c(C)[nH]c(/C=C2\\C(=O)Nc3ccc(F)cc32)c1C", "target": "TEK", "test": "enzyme activity, inhibitor", "conditions": "0.3 µM", "quantity": "inhibition", "result": "-2%"}
{"Compound": "CC1=C(C#N)[C@@H](c2ccc3[nH]nc(C)c3c2)C(C#N)=C(c2ccc(Cl)cc2)N1", "target": "TEK", "test": "cell-free assay, competition with immobilised ligand", "conditions": "1 µM", "quantity": "remaining binding", "result": "74.5%"}
{"Compound": "CC(C)(C)c1nc2c(s1)c1nc(N)ncc1c1ccc(NS(=O)(=O)c3c(F)cccc3F)c(F)c12", "target": "TEK", "test": "enzyme activity, inhibitor, radiometric", "conditions": "1 µM", "quantity": "remaining activity", "result": "79%"}
{"Compound": "CCCOc1ccc([C@H]2[C@H](C(=O)O)[C@@H](c3ccc4c(c3)OCO4)CN2CC(=O)Nc2c(CC)cccc2CC)cc1", "target": "TEK", "test": "cell-free assay, competition with immobilised ligand", "conditions": "1 µM", "quantity": "remaining binding", "result": "100%"}
{"Compound": "Cc1[nH]c(/C=C2\\C(=O)Nc3ccc(F)cc32)c(C)c1C(=O)N[C@H]1CCN(C(=O)N(C)C)C1", "target": "TEK", "test": "enzyme activity, inhibitor", "conditions": "0.1 µM", "quantity": "remaining activity", "result": "94%"}
{"Compound": "COc1cc(Nc2cnc(C#N)c(O[C@H](C)CN(C)C)n2)ncc1-c1cnn(C)c1", "target": "TEK", "test": "enzyme activity, inhibitor, radiometric", "conditions": "1 µM", "quantity": "remaining activity", "result": "102%"}
{"Compound": "Cc1ccc(C(=O)Nc2ccc(CN3CCN(C)CC3)c(C(F)(F)F)c2)cc1C#Cc1cnc2cccnn12", "target": "TEK", "test": "cell-free assay", "conditions": "23.5 nM", "quantity": "remaining signal", "result": "5.2%"}
{"Compound": "Cc1ccc(NC(=O)c2ccc(CN3CCN(C)CC3)cc2)cc1Nc1nc(-c2cccnc2)cs1", "target": "TEK", "test": "cell-free assay", "conditions": "0.5 µM", "quantity": "remaining signal", "result": "97.2%"}
{"Compound": "Cc1sc(C(=O)NC2COC2)cc1-n1cc(NC(=O)Nc2c(F)cccc2Cl)cn1", "target": "TEK", "test": "enzyme activity, inhibitor", "conditions": "10 µM", "quantity": "remaining activity", "result": "86.6%"}
{"Compound": "O=C(Nc1cnc(Oc2ccc(F)cc2)nc1)N1CCc2ncccc2[C@@H]1c1ccc(F)cc1", "target": "TEK", "test": "cell-free assay, competition with immobilised ligand", "conditions": "1 µM", "quantity": "remaining binding", "result": "93%"}
{"Compound": "Cc1ccc(NC(=O)c2ccc(C)c(C(F)(F)F)c2)cc1C#Cc1nn(C2CCC(O)CC2)c2ncnc(N)c12 (centres unmarked)", "target": "TEK R849W", "test": "cell-free assay", "conditions": "10 µM", "quantity": "remaining signal", "result": "0%"}
{"Compound": "CNCc1ccc(-c2cc(-c3nc(-c4ccc(S(=O)(=O)C(C)C)cc4)cnc3N)on2)cc1", "target": "TEK", "test": "enzyme activity, inhibitor", "conditions": "2 µM", "quantity": "inhibition", "result": "44%"}
{"Compound": "CCCOc1ccc(OC)c(F)c1C(=O)c1ccc(C(=O)N[C@@H]2CNC[C@H]2NC(=O)c2ccc3[nH]ncc3c2)cc1", "target": "TEK R849W", "test": "enzyme activity, inhibitor", "conditions": "10 µM", "quantity": "remaining activity", "result": "46%"}
{"Compound": "CNCc1ccccc1-c1csc([C@@H](C)Nc2nc(C)nc3cc(OC)c(OC)cc23)c1", "target": "TEK", "test": "cell-free assay, competition with immobilised ligand", "conditions": "1 µM", "quantity": "remaining binding", "result": "87%"}
{"Compound": "CNC(=O)c1cc2c(Oc3ccc(NC(=O)C4(C(=O)Nc5ccc(F)cc5)CC4)cc3)ccnc2cc1OC", "target": "TEK Y897S", "test": "enzyme activity, inhibitor, radiometric", "conditions": "1 µM", "quantity": "inhibition", "result": "96%"}
